# Experimental data pooled from the literature.
# Sample: plasma
Structure (SMILES),host,route,dose,setting,Cmax
C[C@@]1(c2cc(NC(=O)c3ccc(C#N)cn3)ccc2F)C=CSC(N)=N1,human,oral,150 mg,single dose,906 ng/mL
C=C(F)C(=O)N1CCN(c2nc(OC[C@@H]3CCCN3C)nc3c2CCN(c2cccc4cccc(Cl)c24)C3)C[C@@H]1CC#N,human,oral,600 mg,"single dose, fasted",984 ng/mL
Br.Cc1ccc(Sc2ccccc2N2CCNCC2)c(C)c1,human,oral,5 mg,"multiple doses, steady state, healthy volunteers",9 ng/mL
CO[C@H]1CC[C@H](N2C(=O)CNc3ncc(-c4ccc(C(C)(C)O)nc4)nc32)CC1,human,oral,60 mg,patients,319 ng/mL
CCn1c(=O)c(-c2cc(NC(=O)Nc3ccccc3)c(F)cc2Br)cc2cnc(NC)cc21,human,oral,150 mg,"single dose, patients",502 ng/mL
CCCOc1ccc([C@H]2CNC(=O)N2c2ccc3[nH]cnc3c2)cc1,human,oral,200 mg,"single dose, fasted, healthy volunteers",1200 ng/mL
COc1cc(C(=O)NC2CCN(C)CC2)c(F)cc1Nc1ncc(C(F)(F)F)c(Oc2cccc3c2C(=O)N(C)C3)n1,human,oral,300 mg,"single dose, patients",4540 nM
Cc1ccc(C(=O)N(CCCN)[C@@H](c2oc3cc(Cl)ccc3c(=O)c2Cc2ccccc2)C(C)C)cc1,human,intravenous,4 mg/m²,"single dose, patients, infusion",489 ng/mL
O=C(/C=C/c1cccc(S(=O)(=O)Nc2ccccc2)c1)NO,human,intravenous,2000 mg/m²,patients,112000 ng/mL
C[C@@H](Oc1ccc(S(C)(=O)=O)cc1C(=O)N1C[C@@H]2C[C@]2(c2cc(C(F)(F)F)on2)C1)C(F)(F)F,human,oral,25 mg,"fasted, tablet",219 nM
COc1cc2c(cc1OC)CN(CCc1ccc(NC(=O)c3cc(OC)c(OC)cc3NC(=O)c3cnc4ccccc4c3)cc1)CC2,human,intravenous,2 mg/kg,patients,2500 nM
CC(C)n1cc(C#N)c2cc(-n3cc(C(=O)O)cn3)ccc21,human,oral,200 mg,"single dose, fed",5400 ng/mL
CC(C)(Sc1ccncc1-c1ccc(C#N)c2ccccc12)C(=O)O,male human,oral,40 mg,"single dose, fasted, healthy volunteers",760 ng/mL
CNC(=O)c1cc(Oc2ccc(NC(=O)Nc3cc(C(C)(C)C)nn3-c3ccc4ncccc4c3)c(F)c2)ccn1,human,oral,200 mg,"multiple doses, twice daily",377 ng/mL
COc1ccc([C@@H]2CN(C(=O)[C@@H](O)CO)C[C@@]2(C)[C@@H](C)O)cc1OC1CN(c2ccc(C)cn2)C1,human,oral,0.1 mg,"single dose, healthy volunteers",8.8 ng/mL
CC(C)(O)c1ccccc1-c1ccc2[nH]c(/C=C/c3ccc(C(F)(F)F)cc3)nc2c1,male human,oral,60 mg,"single dose, fasted, healthy volunteers",177 ng/mL
Oc1cc(O)c2c(c1)O[C@@H](c1ccc(O)c(O)c1)[C@@H](O)C2,human,oral,30 mg,single dose,0.7 ng/mL
CCc1nc2c(C)cc(N3CCN(CC(=O)N4CC(O)C4)CC3)cn2c1N(C)c1nc(-c2ccc(F)cc2)c(C#N)s1,human,intravenous,0.1 mg,"single dose, fasted, healthy volunteers",9.37 ng/mL
Cn1c(=O)oc2ccc(-c3ccc(C[C@@H](C#N)NC(=O)[C@@H]4CNCCCO4)cc3)cc21,male human,oral,65 mg,"single dose, healthy volunteers",1360 nM
Cn1cc(-c2ccc(S(=O)(=O)[C@@H]3C[C@@H](C(=O)NC4(C#N)CC4)N(C(=O)C4(C(F)(F)F)CC4)C3)c(C(F)(F)F)c2)cn1,human,oral,600 mg,"single dose, fasted, healthy volunteers",1300 ng/mL
